The results in this text go back to ChEMBL document CHEMBL1153410, “Phenolic compounds with radical scavenging and cyclooxygenase-2 (COX-2) inhibitory activities from Dioscorea opposita” (Bioorg Med Chem, 2009).

The subject of assay [1] is Radical scavenging activity. In words: Antioxidant activity assessed as DPPH radical scavenging activity after 30 mins by microplate reader assay. It is filed as functional. In outline: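 Mixed 1 min, then kept at room temperature ([…]) for 30 min. Absorbance read at 515 nm. Scavenging % corrected for a no-DPPH blank. IC50 taken from a calibration curve. Triplicate experiments, mean reported.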
(Loss of DPPH colour is used to gauge radical scavenging.)

The nature of assay [2]: Antioxidant activity assessed as superoxide radical scavenging activity after 20 mins by NBT reduction assay. It is filed as functional. In outline: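 Superoxide made by xanthine/xanthine oxidase and detected by NBT reduction. Xanthine oxidase (0.8 U/ml stock) added, then 37 °C for 20 min. Stopped with 1 M HCl and read at 560 nm. Blank lacks enzyme. IC50 from a calibration curve. Triplicate experiments, mean.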

In assay [3] the target is T1, Prostaglandin G/H synthase 1 (Ovis aries, UniProt P05979).
T1 sequence (P05979 whole entry): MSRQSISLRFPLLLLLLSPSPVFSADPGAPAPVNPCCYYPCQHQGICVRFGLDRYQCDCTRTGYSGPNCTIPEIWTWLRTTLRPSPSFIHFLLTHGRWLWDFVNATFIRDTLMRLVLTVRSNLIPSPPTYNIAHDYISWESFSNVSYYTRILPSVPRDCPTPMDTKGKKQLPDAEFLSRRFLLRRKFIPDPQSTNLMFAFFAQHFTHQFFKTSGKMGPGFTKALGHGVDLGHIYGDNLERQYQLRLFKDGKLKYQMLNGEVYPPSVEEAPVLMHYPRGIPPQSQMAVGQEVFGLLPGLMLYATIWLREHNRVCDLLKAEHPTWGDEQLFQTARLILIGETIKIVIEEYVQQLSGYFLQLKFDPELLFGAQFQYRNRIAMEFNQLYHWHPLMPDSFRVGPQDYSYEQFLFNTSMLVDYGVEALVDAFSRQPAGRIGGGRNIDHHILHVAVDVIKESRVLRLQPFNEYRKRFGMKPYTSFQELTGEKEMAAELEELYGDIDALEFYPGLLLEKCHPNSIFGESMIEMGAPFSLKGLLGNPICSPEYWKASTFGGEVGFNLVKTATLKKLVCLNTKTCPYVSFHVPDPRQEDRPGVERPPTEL
Put plainly: Inhibition of ovine COX1 by colorimetric assay. Summed up:
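Ovine COX-1, colorimetric inhibitor screening kit. Enzyme preincubated 5 min at 25 °C with compound. Arachidonic acid (final 1.1 mM) and TMPD then added, 5 min at 25 °C. Inhibition % = [1−(A1−A2)/A0]×100, blank without TMPD. IC50 from calibration curve over several concentrations. Triplicate experiments, mean reported.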

Converted amounts (≈) assume the structure as drawn.

By IC50 is commonly meant the concentration needed to halve the response being measured.

On to `O=C(/C=C/C=C/c1ccc(O)cc1)/C=C/c1ccc(O)cc1`, for which the IC50 in assay [1] is over 100 µg/mL; in assay [2], over 100 µg/mL; in assay [3], 19.8 µM.
With `COc1ccc(CCc2ccccc2O)cc1OC`, the IC50 in assay [1] is over 100 µg/mL; in assay [2], over 100 µg/mL; in assay [3], over 387 µM.
`Oc1cc(O)cc(CCc2ccccc2O)c1`: the half-inhibitory concentration (IC50) in assay [1] is over 100 µg/mL; in assay [2], over 100 µg/mL; in assay [3] it was over 434 µM.
As to `COc1c(O)cc(CCc2ccccc2)cc1O`, the IC50 is 37.5 µg/mL (≈ 154 µM) in assay [1], over 100 µg/mL in assay [2] and over 409 µM in assay [3].
With `COc1c(O)cccc1CCc1cc(O)cc(O)c1`, the concentration for half-maximal inhibition (IC50) in assay [1] was 46.7 µg/mL (≈ 179 µM); in assay [2] it was over 100 µg/mL; in assay [3], over 384 µM.
Taken in the same sequence, the figures for `Oc1cc(O)c2c(c1)CCc1ccccc1O2` were over 100 µg/mL, over 100 µg/mL and over 438 µM.
The like results for `COc1cc(O)cc2c1Oc1ccccc1CC2` were, in that order, 40.6 µg/mL (≈ 168 µM), over 100 µg/mL and over 413 µM.
As to `COc1cc(CCc2ccccc2O)cc(OC)c1O`, the IC50 in assay [1] is 28.8 µg/mL (≈ 105 µM); in assay [2], 56.3 µg/mL (≈ 205 µM); in assay [3] it was over 365 µM.
Taken in the same sequence, the figures for `COc1cc(/C=C/C=C/C(=O)CCc2ccc(O)cc2)ccc1O` were 40 µg/mL (≈ 123 µM), 38.8 µg/mL (≈ 120 µM) and over 308 µM.
Regarding `O=C(/C=C/C=C/c1ccc(O)cc1)CCc1ccc(O)cc1`, the IC50 in assay [1] is over 100 µg/mL; in assay [2] it was 44.1 µg/mL (≈ 150 µM); in assay [3], over 340 µM.
The like results for `COc1cc2c(ccc3cc(O)cc(OC)c32)cc1O` were, in that order, 31.4 µg/mL (≈ 116 µM), 39.6 µg/mL (≈ 147 µM) and 11.1 µM.
The like results for `COc1cc(CC[C@@H](O)C[C@H](O)CCc2ccc(O)c(OC)c2)ccc1O` were, in that order, 12.3 µg/mL (≈ 32.7 µM), 48.7 µg/mL (≈ 129 µM) and over 266 µM.
As to `Oc1ccc(CC[C@@H](O)C[C@H](O)CCc2ccc(O)cc2)cc1` [(+)-HANNOKINOL], the half-maximal inhibitory concentration (IC50) was over 100 µg/mL in assay [1], over 100 µg/mL in assay [2] and over 316 µM in assay [3].
For the compound `O=c1cc(-c2ccc(O)cc2)oc2cc(O)cc(O)c12` [APIGENIN], the IC50 in assay [1] is over 100 µg/mL; in assay [2], over 100 µg/mL; in assay [3] it was over 370 µM.
As to `O=C1O[C@H]([C@@H](O)CO)C(O)=C1O` [ASCORBIC ACID], the IC50 in assay [1] stood at 19.2 µg/mL (≈ 109 µM); in assay [2], 16.7 µg/mL (≈ 94.8 µM).
Take `COc1cc(O)cc(CCc2cccc(O)c2)c1` [BATATASIN III]: the concentration for half-maximal inhibition (IC50) is over 100 µg/mL in assay [1], over 100 µg/mL in assay [2] and over 409 µM in assay [3].
Consider `COc1cc(O)cc(CCc2ccccc2O)c1` [BATATASIN IV], for which the half-maximal inhibitory concentration (IC50) in assay [1] is over 100 µg/mL; in assay [2], over 100 µg/mL; in assay [3], over 409 µM.
With `Oc1cc(O)c2c(c1)OC(c1ccc(O)c(O)c1)C(O)C2` (stereo not given) [CATECHIN], the IC50 in assay [1] was 13.5 µg/mL (≈ 46.5 µM); in assay [2] it was 13.7 µg/mL (≈ 47.2 µM).
With `COc1cc(O)cc2c1-c1c(O)cccc1CC2` [HIRCINOL], the half-maximal inhibitory concentration (IC50) was 63.8 µg/mL (≈ 263 µM) in assay [1], 62.4 µg/mL (≈ 258 µM) in assay [2] and over 413 µM in assay [3].
Taken in the same sequence, the figures for `COc1cc(O)c2c(c1)CCc1cc(O)ccc1-2` [LUSIANTHRIDIN] were 43 µg/mL (≈ 177 µM), 51.5 µg/mL (≈ 213 µM) and over 413 µM.
With `COc1cc(CCc2cc(O)cc(O)c2)ccc1O` [TRISTIN], the IC50 is 35.2 µg/mL (≈ 135 µM) in assay [1] and 51.6 µg/mL (≈ 198 µM) in assay [2].
